Only some compounds are listed: those with a hit (about 4.1% of all), similar ones and a draw of the others.
MrgX1 ag – agonists of human MrgX1 receptor, primary screen, HEK293 cells, Fluo-4 calcium flux; Mas-related G-protein coupled receptor member X1 (Homo sapiens), Q96LB2; Fluo-4 calcium fluorescence, agonist mode; active compounds read high; B-score at 10 µM; 0.44% of 310,000 active;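 active = calcium response B-score plate-corrected fluorescence ratio at least 3 library SD, with starting fluorescence B-score inside 5 SD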
Target sequence (Q96LB2 whole entry, looked up): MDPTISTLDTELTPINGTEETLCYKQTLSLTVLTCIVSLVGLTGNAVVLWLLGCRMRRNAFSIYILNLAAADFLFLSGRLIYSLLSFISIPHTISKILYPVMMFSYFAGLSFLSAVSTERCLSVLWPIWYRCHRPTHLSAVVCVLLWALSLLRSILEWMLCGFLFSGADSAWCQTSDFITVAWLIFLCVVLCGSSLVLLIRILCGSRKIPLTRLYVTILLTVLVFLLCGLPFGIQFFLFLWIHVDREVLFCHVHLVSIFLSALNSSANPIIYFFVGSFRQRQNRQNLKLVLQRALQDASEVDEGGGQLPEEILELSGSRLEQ
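Assay system: stable human MrgX1 HEK293 cell line. Quantity: 15,000 cells per well. Schedule: cells plated overnight, dye loaded 0.5 h 37 °C, 0.5 h room temperature. Detection: Fluo-4 NW calcium-flux fluorescence, kinetic read. Read-out basis: peak-minus-minimum fluorescence over baseline, converted to B scores. Control set: positive and negative control wells on each plate.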
MrgX1 antag – antagonists of human MrgX1 receptor, primary screen, HEK293 cells, Fluo-4 calcium flux. BAM8-22 antagonism; active compounds read low. B-score at 10 µM. 1.3% of 310,000 active;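 active = calcium-response B-score plate-corrected more than 3 library SD below zero, starting fluorescence within 5 deviations, no agonist response on first addition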;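 also: peak minus trough fluorescence over baseline after final BAM8-22 challenge near maximal dose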
Kir21 block – inhibitors of mouse Kir2.1 inward-rectifier potassium channel; HEK293-Kir2.1, FluxOR thallium flux fluorescence; active compounds read low; 0.85% of 310,000 active; B-score at 10 µM; Inward rectifier potassium channel 2 (Mus musculus), P35561;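 active = fluorescence ratio B-score at or below minus 3 SD of library scores, with starting-brightness B-score within 2 SD, cut at about -4.2 in these data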;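 also: channel flux triggered by added potassium and thallium sulfate stimulus; B-score of peak minus minimum fluorescence over baseline after thallium stimulus; more negative B-score means stronger Kir2.1 block with less thallium influx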
RGS4 pot – RGS4 potentiators or activators, primary screen, cell-based, HEK293 M3R inducible RGS4, calcium flux; carbachol calcium flux Fluo4; active compounds read low; B-score at 10 µM; 0.92% of 310,000 active;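 active = B-score of the integrated calcium signal more than 4 SD below the library mean, with starting fluorescence not abnormally high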;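 also: negative B-score means reduced calcium response which marks RGS4 activation or potentiation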
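Material: M3R-expressing HEK293 line, RGS4 induced by doxycycline | Schedule: Overnight RGS4 induction, 30 min dye load 37 °C, 20 min compound RT | Measured by: Fluo4 fluorescence kinetic imaging of calcium | Read-out: Integrated calcium ratio converted to B score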
MrgX1 PAM – positive allosteric modulators of MrgX1, primary screen, HEK293 cells, Fluo-4 calcium flux | 0.63% of 310,000 active | AID 588675, 2011 | Mas-related G-protein coupled receptor member X1 (Homo sapiens), Q96LB2 | B-score at 10 µM | FDSS; active compounds read high;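 active = plate-corrected calcium response at least 3 library SD above typical, normal starting fluorescence, not activating the receptor alone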;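 also: compound read alongside a low EC10 to EC30 dose of BAM8-22 agonist; peak minus trough fluorescence over baseline measured at the second addition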
RGS4 block – RGS4 inhibitors, primary screen, cell-based, HEK293 M3R inducible RGS4, calcium flux | Fluo-4 calcium flux; active compounds read high; triggered by carbachol at its EC20 | B-score at 10 µM | Regulator of G-protein signaling 4 (Homo sapiens), P49798 | 0.45% of 310,000 active;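 active = B-score, a plate-corrected calcium signal, over three deviations above library mean, with baseline fluorescence within five deviations of library mean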;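 also: RGS4 expression induced by doxycycline in cells with stable M3 receptor; B-score is computed from the integrated fluorescence ratio over baseline after carbachol; higher B-score means a larger calcium signal and so more RGS4 inhibition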
Target sequence (P49798 whole entry, looked up): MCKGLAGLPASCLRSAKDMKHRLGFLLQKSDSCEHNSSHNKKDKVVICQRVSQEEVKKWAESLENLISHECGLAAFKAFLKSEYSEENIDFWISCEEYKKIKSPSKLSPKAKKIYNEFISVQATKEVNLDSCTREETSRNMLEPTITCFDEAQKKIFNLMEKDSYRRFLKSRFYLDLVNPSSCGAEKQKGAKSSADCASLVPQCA
Starred values were filed as active, the others as inactive.

What do the screens show for `Cc1ccc(Cn2c(=N)n(CC(O)c3ccco3)c3ccccc32)cc1` (centres undefined)?
MrgX1 ag: inactive; MrgX1 antag: inactive; Kir21 block: -5*; RGS4 pot: inactive; MrgX1 PAM: inactive; RGS4 block: inactive

Results for COc1ccc(-c2oc3ncnc(NCCCN4CCOCC4)c3c2-c2ccc(OC)cc2)cc1 ?
MrgX1 ag: inactive; MrgX1 antag: inactive; Kir21 block: 0.41; RGS4 pot: inactive; MrgX1 PAM: inactive; RGS4 block: inactive

Results for Cc1ccc(-n2cccn2)c([C@@H]2C[C@H]3CN(C)C(=O)[C@]34CCCN24)c1 ?
MrgX1 ag: inactive; MrgX1 antag: inactive; Kir21 block: -0.01; RGS4 pot: inactive; MrgX1 PAM: inactive; RGS4 block: inactive

What do the screens show for `O=[N+]([O-])c1ccc(S(=O)(=O)CC2CSc3nc4ccccc4n32)cc1` (centres undefined)?
MrgX1 ag: inactive; MrgX1 antag: -5*; Kir21 block: -0.21; RGS4 pot: inactive; MrgX1 PAM: inactive; RGS4 block: inactive

How did CCCCNC(=O)CCCCCn1c(=O)[nH]c2cc(C(=O)OC)ccc2c1=O do in these assays?
MrgX1 ag: inactive; MrgX1 antag: inactive; Kir21 block: -1.8; RGS4 pot: inactive; MrgX1 PAM: 14*; RGS4 block: inactive

Results for CCOc1ccc(-c2nnn(CC(=O)Nc3cc(OC)ccc3OC)n2)cc1OCC ?
MrgX1 ag: inactive; MrgX1 antag: inactive; Kir21 block: 0.54; RGS4 pot: inactive; MrgX1 PAM: inactive; RGS4 block: inactive

How did Cn1c(=O)c(=O)n(C)c2cc(S(=O)(=O)N3CCN(C4CCCCC4)CC3)ccc21 do in these assays?
MrgX1 ag: inactive; MrgX1 antag: inactive; Kir21 block: 1.1; RGS4 pot: inactive; MrgX1 PAM: inactive; RGS4 block: inactive

What do the screens show for `COc1ccc(-c2[nH]ncc2CN2CCSCC2)c(OC)c1`?
MrgX1 ag: inactive; MrgX1 antag: inactive; Kir21 block: 0; RGS4 pot: inactive; MrgX1 PAM: inactive; RGS4 block: inactive

What do the screens show for `CCCC(=O)N1CCN(c2ccc(NC(=O)c3cc4ccccc4o3)cc2Cl)CC1`?
MrgX1 ag: inactive; MrgX1 antag: inactive; Kir21 block: -0.71; RGS4 pot: -8.6*; MrgX1 PAM: inactive; RGS4 block: inactive

How did O=C(NCC1CCN(Cc2ccc(Cl)cc2)CC1)C1CCCN(c2ncnc3c2nc2n3CCCCC2)C1 (centres undefined) do in these assays?
MrgX1 ag: inactive; MrgX1 antag: inactive; Kir21 block: -0.35; RGS4 pot: -7.2*; MrgX1 PAM: inactive; RGS4 block: inactive

What do the screens show for `COc1ccc(CCC(C)NCCc2ccc(Cl)cc2Cl)cc1` (centres undefined)?
MrgX1 ag: inactive; MrgX1 antag: inactive; Kir21 block: -13*; RGS4 pot: inactive; MrgX1 PAM: inactive; RGS4 block: inactive

What do the screens show for `OC(CNC1CCCc2ccccc21)COc1ccc2ccccc2c1` (centres undefined)?
MrgX1 ag: inactive; MrgX1 antag: inactive; Kir21 block: -10*; RGS4 pot: inactive; MrgX1 PAM: inactive; RGS4 block: inactive

What do the screens show for `Cc1ccc(-c2noc(-c3cc(C(C)(C)C)nn3Cc3ccccc3)n2)cc1`?
MrgX1 ag: inactive; MrgX1 antag: -6.8*; Kir21 block: -0.39; RGS4 pot: inactive; MrgX1 PAM: inactive; RGS4 block: inactive

Results for Cc1c(C)n(Cc2ccccc2)c2ncnc(N)c12 ?
MrgX1 ag: inactive; MrgX1 antag: inactive; Kir21 block: -1.5; RGS4 pot: inactive; MrgX1 PAM: inactive; RGS4 block: inactive

What do the screens show for `CCCn1c(=NC(=O)c2c(-c3c(F)cccc3Cl)noc2C)c(C(=O)OCC)cc2c(=O)n3ccccc3nc21`?
MrgX1 ag: inactive; MrgX1 antag: inactive; Kir21 block: -0.49; RGS4 pot: inactive; MrgX1 PAM: inactive; RGS4 block: inactive

How did CCN1C(=O)/C(=C\c2ccc(-c3cccc(C(=O)OC)c3)o2)SC1=Nc1ccc(C(=O)O)cc1 do in these assays?
MrgX1 ag: inactive; MrgX1 antag: -6.5*; Kir21 block: -0.6; RGS4 pot: inactive; MrgX1 PAM: inactive; RGS4 block: inactive

What do the screens show for `Cc1nc(N2CCN(Cc3ccccc3)CC2)c(C#N)c2c1COC(C)(C)C2`?
MrgX1 ag: inactive; MrgX1 antag: inactive; Kir21 block: -7.5*; RGS4 pot: inactive; MrgX1 PAM: inactive; RGS4 block: inactive

Results for CCn1c(C)nc2cc(C(=O)NNC(=O)Nc3cccc(Cl)c3)ccc21 ?
MrgX1 ag: inactive; MrgX1 antag: -6.3*; Kir21 block: -1.1; RGS4 pot: inactive; MrgX1 PAM: inactive; RGS4 block: inactive

Results for CN(C)CCC(=O)N1c2ccccc2Sc2ccc(C(F)(F)F)cc21 ?
MrgX1 ag: inactive; MrgX1 antag: inactive; Kir21 block: -0.69; RGS4 pot: inactive; MrgX1 PAM: inactive; RGS4 block: inactive

Results for CCOC(=O)c1c(C)n(C)c2ccc(O)c(CN(CC)CC)c12 ?
MrgX1 ag: inactive; MrgX1 antag: inactive; Kir21 block: -0.07; RGS4 pot: inactive; MrgX1 PAM: inactive; RGS4 block: inactive

What do the screens show for `CCCC1=NN2C(=N)/C(=C\c3cc(C)n(-c4cc(C)cc(C)c4)c3C)C(=O)N=C2S1`?
MrgX1 ag: inactive; MrgX1 antag: inactive; Kir21 block: 0.52; RGS4 pot: -8.6*; MrgX1 PAM: inactive; RGS4 block: inactive

What do the screens show for `CCOc1ncccc1C(=O)Nc1nnc(C2CC2)s1`?
MrgX1 ag: inactive; MrgX1 antag: inactive; Kir21 block: 0.06; RGS4 pot: inactive; MrgX1 PAM: inactive; RGS4 block: inactive

Results for Cc1ccc(NC(=O)c2ccc(Nc3c([N+](=O)[O-])cc([N+](=O)[O-])cc3[N+](=O)[O-])cc2)cc1 ?
MrgX1 ag: inactive; MrgX1 antag: inactive; Kir21 block: -0.92; RGS4 pot: inactive; MrgX1 PAM: inactive; RGS4 block: inactive

What do the screens show for `Cc1ccccc1S(=O)(=O)c1c(C)cc(C)n(C(C)C)c1=O`?
MrgX1 ag: inactive; MrgX1 antag: inactive; Kir21 block: -4.4*; RGS4 pot: inactive; MrgX1 PAM: inactive; RGS4 block: inactive

What do the screens show for `Cn1c(=O)n(CCc2ccccc2)c(=O)c2c1nc1n2CCCN1CCc1ccccc1`?
MrgX1 ag: inactive; MrgX1 antag: inactive; Kir21 block: 0.05; RGS4 pot: -7.7*; MrgX1 PAM: inactive; RGS4 block: inactive
